Experimental data reported in ChEMBL document CHEMBL3797175, “Discovery of 6-(difluoro(6-(4-fluorophenyl)-[1,2,4]triazolo[4,3-b][1,2,4]triazin-3-yl)methyl)quinoline as a highly potent and selective c-Met inhibitor” (Eur J Med Chem, 2016).
Activity calls are given as the source filed them. The rule behind the calls is not given here.

Assays:
EBC-1 = experiment: Antitumor activity against human EBC1 cells xenografted in po dosed athymic nude mouse assessed as tumor growth inhibition administered bid for 21 days measured twice a week during compound dosing; assay type: functional, organism-based
How it was run: (§1)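 Nude mice bearing s.c. tumours. Cells were first grown s.c. to 700–800 mm³, then 1.5 mm³ fragments were transplanted s.c. into the right flank. Mice were randomised at 100–200 mm³ (n=6 treated, n=12 vehicle) and dosed orally twice daily for 21 days. Caliper measurement twice weekly; TV = length×width²/2. TGI taken on the final day versus vehicle; Student's t test.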

[1] = molecular target: T1, Hepatocyte growth factor receptor (Homo sapiens, UniProt P08581); experiment: Inhibition of c-Met phosphorylation at Tyrosine 1235 in human MKN45 cells at 10 nM after 1 hr by Western blot analysis; assay type: cell-based; conditions: MKN-45
T1 sequence (P08581 whole entry): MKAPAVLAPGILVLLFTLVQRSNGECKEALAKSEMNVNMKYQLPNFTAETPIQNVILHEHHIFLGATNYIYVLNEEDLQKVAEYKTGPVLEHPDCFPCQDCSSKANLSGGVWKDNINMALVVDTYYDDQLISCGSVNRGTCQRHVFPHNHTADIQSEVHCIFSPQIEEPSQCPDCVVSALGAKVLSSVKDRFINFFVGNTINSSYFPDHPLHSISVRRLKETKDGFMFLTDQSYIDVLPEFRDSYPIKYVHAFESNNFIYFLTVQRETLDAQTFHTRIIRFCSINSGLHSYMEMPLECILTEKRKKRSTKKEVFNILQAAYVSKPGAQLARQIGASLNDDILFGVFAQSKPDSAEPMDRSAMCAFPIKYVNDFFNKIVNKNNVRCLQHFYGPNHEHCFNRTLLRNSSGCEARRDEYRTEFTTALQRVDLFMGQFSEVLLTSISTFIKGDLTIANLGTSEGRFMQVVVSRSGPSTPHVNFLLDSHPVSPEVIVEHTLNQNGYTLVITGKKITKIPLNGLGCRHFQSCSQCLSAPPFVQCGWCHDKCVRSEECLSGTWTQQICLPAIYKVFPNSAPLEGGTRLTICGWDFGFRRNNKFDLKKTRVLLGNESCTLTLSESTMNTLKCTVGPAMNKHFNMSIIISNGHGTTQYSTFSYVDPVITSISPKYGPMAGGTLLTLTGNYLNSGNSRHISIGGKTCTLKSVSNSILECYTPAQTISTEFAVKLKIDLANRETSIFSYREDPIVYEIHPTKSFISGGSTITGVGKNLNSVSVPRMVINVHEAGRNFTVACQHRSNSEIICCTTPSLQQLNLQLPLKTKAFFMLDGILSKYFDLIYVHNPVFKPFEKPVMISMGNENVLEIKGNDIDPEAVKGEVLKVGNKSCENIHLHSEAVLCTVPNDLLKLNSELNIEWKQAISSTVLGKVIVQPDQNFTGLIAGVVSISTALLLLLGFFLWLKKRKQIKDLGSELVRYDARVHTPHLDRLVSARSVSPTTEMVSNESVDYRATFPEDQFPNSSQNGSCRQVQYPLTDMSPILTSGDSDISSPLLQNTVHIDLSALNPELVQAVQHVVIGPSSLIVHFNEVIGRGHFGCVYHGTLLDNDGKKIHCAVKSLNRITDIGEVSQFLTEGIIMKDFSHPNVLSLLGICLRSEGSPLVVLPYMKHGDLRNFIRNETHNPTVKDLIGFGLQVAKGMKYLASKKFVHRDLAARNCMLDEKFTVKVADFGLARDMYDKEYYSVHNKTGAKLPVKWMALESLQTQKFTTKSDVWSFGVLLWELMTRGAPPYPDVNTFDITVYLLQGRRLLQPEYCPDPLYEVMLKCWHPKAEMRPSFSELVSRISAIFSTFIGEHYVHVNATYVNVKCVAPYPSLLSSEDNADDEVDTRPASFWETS
How it was run: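 EBC-1 or MKN45 cells treated with compound 1 h at 37 °C without HGF, then lysed in 1× SDS sample buffer. Lysates run on 10% SDS-PAGE and transferred to nitrocellulose. Probed with antibodies to c-Met, phospho-c-Met, phospho-ERK1/2, phospho-AKT, AKT and GAPDH, then HRP secondary. ECL detection.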

[2] = molecular target: Insulin-like growth factor 1 receptor (Homo sapiens) (UniProt P08069); experiment: Inhibition of recombinant IGF1R (unknown origin) using poly (Glu, Tyr) 4:1 as substrate at 1000 nM incubated for 60 mins by ELISA relative to control
Sequence of Insulin-like growth factor 1 receptor (Homo sapiens) (P08069 31-736 limits assumed): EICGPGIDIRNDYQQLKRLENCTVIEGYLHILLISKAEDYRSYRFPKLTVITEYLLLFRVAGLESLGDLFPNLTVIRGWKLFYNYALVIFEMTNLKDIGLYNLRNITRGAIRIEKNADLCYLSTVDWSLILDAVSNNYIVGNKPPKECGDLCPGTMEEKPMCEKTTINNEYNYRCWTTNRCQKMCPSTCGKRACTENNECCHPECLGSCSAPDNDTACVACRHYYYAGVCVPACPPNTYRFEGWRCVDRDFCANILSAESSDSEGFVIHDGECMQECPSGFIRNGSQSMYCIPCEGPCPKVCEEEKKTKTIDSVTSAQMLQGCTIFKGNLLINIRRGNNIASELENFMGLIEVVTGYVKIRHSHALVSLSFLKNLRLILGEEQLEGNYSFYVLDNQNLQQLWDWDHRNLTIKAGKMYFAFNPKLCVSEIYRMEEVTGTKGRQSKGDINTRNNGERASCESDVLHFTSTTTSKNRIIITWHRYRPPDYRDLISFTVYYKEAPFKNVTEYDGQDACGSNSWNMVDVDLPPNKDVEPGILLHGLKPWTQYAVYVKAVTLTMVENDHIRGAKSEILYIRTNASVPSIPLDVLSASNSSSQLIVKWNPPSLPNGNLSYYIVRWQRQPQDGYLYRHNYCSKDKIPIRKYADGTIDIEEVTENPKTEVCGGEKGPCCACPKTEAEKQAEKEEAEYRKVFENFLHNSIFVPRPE
Sequence of Insulin-like growth factor 1 receptor (Homo sapiens) (P08069 741-1367 limits assumed): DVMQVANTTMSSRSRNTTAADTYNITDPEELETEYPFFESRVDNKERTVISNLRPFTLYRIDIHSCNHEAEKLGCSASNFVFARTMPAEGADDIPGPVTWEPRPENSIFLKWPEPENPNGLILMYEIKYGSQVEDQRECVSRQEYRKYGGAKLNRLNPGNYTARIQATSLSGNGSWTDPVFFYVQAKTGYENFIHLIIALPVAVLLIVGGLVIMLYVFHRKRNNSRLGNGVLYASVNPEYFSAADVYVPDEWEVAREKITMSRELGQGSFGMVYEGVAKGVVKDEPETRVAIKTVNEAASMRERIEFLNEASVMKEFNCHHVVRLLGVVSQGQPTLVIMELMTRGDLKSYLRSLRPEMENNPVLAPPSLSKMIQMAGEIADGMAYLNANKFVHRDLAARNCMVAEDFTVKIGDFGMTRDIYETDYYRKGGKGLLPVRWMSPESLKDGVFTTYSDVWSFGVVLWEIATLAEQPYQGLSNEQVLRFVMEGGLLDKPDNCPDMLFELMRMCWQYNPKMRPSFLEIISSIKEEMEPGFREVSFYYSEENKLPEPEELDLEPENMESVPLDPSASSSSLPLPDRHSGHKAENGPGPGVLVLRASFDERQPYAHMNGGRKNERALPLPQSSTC
How it was run: (§2)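 Recombinant tyrosine kinases assayed on wells precoated with poly(Glu,Tyr)4:1 (20 µg/mL). ATP 10 µmol/L in HEPES pH 7.4 buffer with MgCl2, MnCl2, Na3VO4 and DTT; compound in 1% DMSO, 1% DMSO as control. Reaction 60 min at 37 °C. Phosphotyrosine detected with PY99 and HRP anti-mouse, o-phenylenediamine, A490. Inhibition % relative to control; two experiments.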

[3] = Selectivity ratio of IC50 for human BGC823 cells to IC50 for human MKN45 cells; assay type: ADME, cell-based; conditions: bgc-823
How it was run: (§3)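 Both IC50s in each ratio come from one proliferation assay. Cells were seeded and exposed the next day to a range of concentrations for 72 h, then read by SRB or MTT. IC50s were fitted by four-parameter concentration–response, with each concentration at least in triplicate and at least 2 experiments. BaF3/TPR-Met is murine pre-B BaF3 transfected with TPR-MET and puromycin-selected.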

[4] = Selectivity ratio of IC50 for human NCI-H1299 cells to IC50 for human EBC1 cells; assay type: ADME, cell-based; how it was run: as §3
[5] = Cmax in Sprague-Dawley rat at 10 mg/kg, po administered as single dose; assay type: ADME, organism-based; design: dose 10 mg/kg, route oral; conditions: in vivo
How it was run: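 Male Sprague Dawley rats (n=3), single dose. iv 2 mg/kg in 1% DMA/9% Cremophor/90% saline. po 10 mg/kg in 0.5% CMC-Na. Where iv was 10 mg/kg: 10% DMSO/10% Tween 80/80% (40% PEG40); po in that case in 10% DMSO/5% Tween 80/85% saline.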

[6] = molecular target: Ephrin type-B receptor 2 (Homo sapiens) (UniProt P29323); experiment: Inhibition of recombinant EPHB2 (unknown origin) using poly (Glu, Tyr) 4:1 as substrate at 1000 nM incubated for 60 mins by ELISA relative to control; how it was run: as §2
Sequence of Ephrin type-B receptor 2 (Homo sapiens) (P29323 whole entry): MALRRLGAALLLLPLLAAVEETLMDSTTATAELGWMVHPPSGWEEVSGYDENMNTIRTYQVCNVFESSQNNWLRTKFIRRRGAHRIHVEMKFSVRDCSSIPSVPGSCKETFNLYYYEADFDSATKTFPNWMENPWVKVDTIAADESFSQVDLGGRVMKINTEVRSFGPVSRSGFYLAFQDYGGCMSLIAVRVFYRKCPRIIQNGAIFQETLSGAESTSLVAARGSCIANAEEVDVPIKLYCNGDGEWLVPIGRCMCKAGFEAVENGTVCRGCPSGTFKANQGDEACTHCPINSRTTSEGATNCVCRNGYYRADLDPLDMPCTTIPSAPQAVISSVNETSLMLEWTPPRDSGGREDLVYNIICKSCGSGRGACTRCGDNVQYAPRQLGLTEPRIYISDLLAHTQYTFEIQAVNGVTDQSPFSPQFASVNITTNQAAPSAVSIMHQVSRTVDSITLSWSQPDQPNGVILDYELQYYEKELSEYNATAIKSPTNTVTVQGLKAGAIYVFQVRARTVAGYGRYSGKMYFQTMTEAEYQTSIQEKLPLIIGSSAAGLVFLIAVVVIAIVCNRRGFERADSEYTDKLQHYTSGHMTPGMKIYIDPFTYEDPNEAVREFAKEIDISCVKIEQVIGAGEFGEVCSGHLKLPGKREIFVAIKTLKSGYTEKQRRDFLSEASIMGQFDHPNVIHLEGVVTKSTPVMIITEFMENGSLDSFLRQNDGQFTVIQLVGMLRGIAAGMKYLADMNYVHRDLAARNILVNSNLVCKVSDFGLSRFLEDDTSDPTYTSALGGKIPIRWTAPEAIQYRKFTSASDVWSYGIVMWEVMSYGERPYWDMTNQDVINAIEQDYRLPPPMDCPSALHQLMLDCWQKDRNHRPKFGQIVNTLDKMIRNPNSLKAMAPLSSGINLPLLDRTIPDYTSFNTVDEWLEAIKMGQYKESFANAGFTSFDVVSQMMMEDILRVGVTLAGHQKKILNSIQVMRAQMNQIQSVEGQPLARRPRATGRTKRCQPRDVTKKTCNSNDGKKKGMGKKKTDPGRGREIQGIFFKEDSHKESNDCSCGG

[7] = molecular target: Tyrosine-protein kinase receptor UFO (Homo sapiens, UniProt P30530); experiment: Inhibition of recombinant AXL (unknown origin) using poly (Glu, Tyr) 4:1 as substrate incubated for 60 mins by ELISA
[8] = Antitumor activity against human MKN45 cells xenografted in athymic nude mouse assessed as tumor growth inhibition at 25 mg/kg, po bid for 21 days measured twice a week during compound dosing relative to control; assay type: functional; conditions: MKN-45, po, 504 h, read-out: TGI; how it was run: as §1
[9] = molecular target: T1, Hepatocyte growth factor receptor; experiment: Inhibition of recombinant c-Met (unknown origin) using poly (Glu, Tyr) 4:1 as substrate incubated for 60 mins by ELISA
[10] = molecular target: Fibroblast growth factor receptor 1 (Homo sapiens) (UniProt P11362); experiment: Inhibition of recombinant FGFR1 (unknown origin) using poly (Glu, Tyr) 4:1 as substrate at 1000 nM incubated for 60 mins by ELISA relative to control; how it was run: as §2
Sequence of Fibroblast growth factor receptor 1 (Homo sapiens) (P11362 22-822 limits assumed): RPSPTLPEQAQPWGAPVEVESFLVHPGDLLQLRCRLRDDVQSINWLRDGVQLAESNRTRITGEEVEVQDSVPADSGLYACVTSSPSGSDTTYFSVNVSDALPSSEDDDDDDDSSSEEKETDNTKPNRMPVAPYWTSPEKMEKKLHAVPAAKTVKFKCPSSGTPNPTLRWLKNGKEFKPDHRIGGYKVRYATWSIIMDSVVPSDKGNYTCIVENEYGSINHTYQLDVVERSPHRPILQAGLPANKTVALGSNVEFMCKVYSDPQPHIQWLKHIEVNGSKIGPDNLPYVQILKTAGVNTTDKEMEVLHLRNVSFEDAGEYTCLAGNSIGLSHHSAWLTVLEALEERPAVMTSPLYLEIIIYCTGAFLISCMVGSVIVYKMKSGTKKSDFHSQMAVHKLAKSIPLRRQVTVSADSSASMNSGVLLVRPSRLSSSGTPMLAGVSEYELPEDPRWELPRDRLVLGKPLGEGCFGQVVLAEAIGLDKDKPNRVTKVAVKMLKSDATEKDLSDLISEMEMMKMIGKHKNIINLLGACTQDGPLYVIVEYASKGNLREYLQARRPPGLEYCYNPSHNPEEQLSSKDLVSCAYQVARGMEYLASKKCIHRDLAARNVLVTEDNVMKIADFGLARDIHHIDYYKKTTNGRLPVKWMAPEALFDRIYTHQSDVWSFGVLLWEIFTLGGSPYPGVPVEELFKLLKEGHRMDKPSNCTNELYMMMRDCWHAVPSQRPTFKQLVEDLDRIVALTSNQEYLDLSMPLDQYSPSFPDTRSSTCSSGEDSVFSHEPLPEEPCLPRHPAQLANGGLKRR

[11] = Selectivity ratio of IC50 for human AGS cells to IC50 for human MKN45 cells; assay type: ADME, cell-based; how it was run: as §3
[12] = Selectivity ratio of IC50 for human SGC7901 cells to IC50 for human MKN45 cells; assay type: ADME, cell-based; conditions: sgc-7901
How it was run: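 Each cell line was seeded in 96-well plates, then exposed the next day to a range of compound concentrations for 72 h. Growth was read by SRB or MTT assay, and IC50 was fitted by a four-parameter concentration-response curve. Each concentration was run at least in triplicate, in at least 2 experiments. BaF3/TPR-Met are murine pre-B BaF3 cells transfected with TPR-MET cDNA and selected in puromycin.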

[13] = Selectivity ratio of IC50 for human MDA-MB-231 cells to IC50 for mouse BAF3 cells expressing TPR-MET; assay type: ADME, cell-based; how it was run: as §3
[14] = Selectivity ratio of IC50 for human NCI-H1299 cells to IC50 for human MKN45 cells; assay type: ADME, cell-based; how it was run: as §3
[15] = Selectivity ratio of IC50 for human NCI-H358 cells to IC50 for human EBC1 cells; assay type: ADME, cell-based; how it was run: as §3
[16] = Selectivity ratio of IC50 for human MDA-MB-231 cells to IC50 for human MKN45 cells; assay type: ADME, cell-based; conditions: mkn-45; how it was run: as §3
[17] = Selectivity ratio of IC50 for human SPCA1 cells to IC50 for mouse BAF3 cells expressing TPR-MET; assay type: ADME, cell-based; conditions: SPCA1 cells versus BAF3 cells expressing TPR-MET
[18] = molecular target: Tyrosine-protein kinase receptor UFO (Homo sapiens) (UniProt P30530); conditions: 1000 nM
[19] = Selectivity ratio of IC50 for human NCI-H226 cells to IC50 for mouse BAF3 cells expressing TPR-MET; assay type: ADME, cell-based; how it was run: as §3
NCI-H292 = experiment: Antiproliferative activity against human NCI-H292 cells after 72 hrs by SRB or MTT assay; assay type: functional, cell-based; conditions: NCI-H292, 72 h
How it was run: (§4)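 Cells seeded, exposed next day to a range of concentrations for 72 h. Growth read by sulforhodamine B or MTT. IC50 from four-parameter concentration-response fit. Each concentration tested at least in triplicate, with at least 2 experiments.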

NCI-H460 = experiment: Antiproliferative activity against human NCI-H460 cells after 72 hrs by SRB or MTT assay; assay type: functional, cell-based; conditions: NCI-H460, 72 h; how it was run: as §4
[20] = Antiproliferative activity against human SPCA1 cells after 72 hrs by SRB or MTT assay; assay type: functional, cell-based; conditions: SPCA1, 72 h; how it was run: as §4
[21] = molecular target: Epidermal growth factor receptor (Homo sapiens) (UniProt P00533); experiment: Inhibition of recombinant EGFR (unknown origin) using poly (Glu, Tyr) 4:1 as substrate at 1000 nM incubated for 60 mins by ELISA relative to control; how it was run: as §2
[22] = Selectivity ratio of IC50 for human NCI-H3122 cells to IC50 for human MKN45 cells; assay type: ADME, cell-based; conditions: mkn-45; how it was run: as §3

With `Fc1ccc(-c2cnc3nnc(C(F)(F)c4ccc5ncccc5c4)n3n2)cc1` the TGI (EBC-1) was “Dose-dependent effect”, the inhibition [1] was “Active” and the inhibition [2] was 0.4%. The Ratio IC50 [3] was greater than 10000, the “Ratio IC50” value [4] was 10000 and the Cmax [5] was 869 ng/mL. For the same molecule, the inhibition [6] was 8.5%, the IC50 [7] was greater than 1 µM and the inhibition in vivo at 25 mg/kg [8] was 96.5%. For the same molecule, the IC50 [9] was 0.00024 µM, the inhibition [10] was 12.8% and the “Ratio IC50” value [11] was 10000. For the same molecule, the Ratio IC50 [12] was greater than 10000, the Ratio IC50 [13] was greater than 10000 and the “Ratio IC50” value [14] was 10000. For the same molecule, the “Ratio IC50” value [15] was 10000, the Ratio IC50 [16] was greater than 10000 and the selectivity ratio [17] was greater than 10000. The inhibition [18] was 36%, the “Ratio IC50” value [19] was 10000 and the IC50 (NCI-H292) was greater than 10 µM. The IC50 (NCI-H460) was greater than 10 µM, the IC50 [20] was greater than 10 µM and the inhibition [21] was 33.2%. The “Ratio IC50” value [22] was 10000.
